Experiment [1] addresses T1, C-C chemokine receptor type 1 (Homo sapiens, UniProt P32246).
T1 sequence (P32246 whole entry): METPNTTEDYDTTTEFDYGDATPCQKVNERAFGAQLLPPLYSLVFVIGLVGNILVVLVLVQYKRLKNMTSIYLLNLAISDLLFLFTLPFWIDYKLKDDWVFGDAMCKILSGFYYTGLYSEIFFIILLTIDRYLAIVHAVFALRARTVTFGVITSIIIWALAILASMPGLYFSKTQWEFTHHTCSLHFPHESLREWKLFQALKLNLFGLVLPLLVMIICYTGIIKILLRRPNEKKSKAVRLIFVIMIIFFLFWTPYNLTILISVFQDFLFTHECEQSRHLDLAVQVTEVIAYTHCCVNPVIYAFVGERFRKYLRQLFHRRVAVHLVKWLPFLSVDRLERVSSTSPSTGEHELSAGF
As to the kind of experiment: Inhibitory activity against [125I]-MIP-1 alpha binding to human CCR1 receptors. In outline:
(§1)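 Whole-cell binding. CHO cells transfected with the CCR receptor were detached with PBS(-) containing 2 mM EDTA and resuspended in Krebs-Ringer phosphate buffer with 0.1% BSA and 0.1% glucose. 1 × 10^5 cells were incubated with 50 pM 125I-chemokine plus antagonist for 1 h at 37 °C to reach equilibrium. Nonspecific binding was taken with 100 nM unlabeled chemokine. Ice-cold buffer was then added.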

Experiment [2] addresses T2, C-C chemokine receptor type 1 (Mus musculus, UniProt P51675).
T2 sequence (P51675 whole entry): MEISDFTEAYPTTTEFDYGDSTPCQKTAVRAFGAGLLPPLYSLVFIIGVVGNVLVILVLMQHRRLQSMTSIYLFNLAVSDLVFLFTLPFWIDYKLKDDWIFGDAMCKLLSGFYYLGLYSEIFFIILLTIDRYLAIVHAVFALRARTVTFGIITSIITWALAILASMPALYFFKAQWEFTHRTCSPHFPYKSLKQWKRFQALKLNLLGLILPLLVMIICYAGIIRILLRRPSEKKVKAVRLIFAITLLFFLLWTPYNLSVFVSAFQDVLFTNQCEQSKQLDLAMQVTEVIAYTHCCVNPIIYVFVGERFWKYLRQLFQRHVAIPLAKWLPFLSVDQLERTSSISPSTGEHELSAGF
Put plainly: Inhibitory activity against [125I]-MIP-1 alpha binding to mouse CCR1 receptors. In outline:
as §1

The target in experiment [3] is T2, C-C chemokine receptor type 1. Put plainly: inhibitory activity against MIP-1 alpha- induced [Ca2+] response in U937 cells expressing mouse CCR1 receptor. The experiment is classed as functional, cell-based, U-937. A digest of the protocol:
(§2)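 Calcium flux in U937 cells transfected with CCR receptors, loaded with 1 µM Fura-2 AM for 30 min at 37 °C, washed twice and resuspended at 1×10^6 cells/mL in Krebs-Henseleit-Hepes buffer with 0.1% BSA. Stirred cuvette fluorescence read at 37 °C, excitation 340 and 380 nm, emission 510 nm, after chemokine stimulation.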

Experiment [4] has as its target T3, C-C chemokine receptor type 3 (Homo sapiens, UniProt P51677).
T3 sequence (P51677 whole entry): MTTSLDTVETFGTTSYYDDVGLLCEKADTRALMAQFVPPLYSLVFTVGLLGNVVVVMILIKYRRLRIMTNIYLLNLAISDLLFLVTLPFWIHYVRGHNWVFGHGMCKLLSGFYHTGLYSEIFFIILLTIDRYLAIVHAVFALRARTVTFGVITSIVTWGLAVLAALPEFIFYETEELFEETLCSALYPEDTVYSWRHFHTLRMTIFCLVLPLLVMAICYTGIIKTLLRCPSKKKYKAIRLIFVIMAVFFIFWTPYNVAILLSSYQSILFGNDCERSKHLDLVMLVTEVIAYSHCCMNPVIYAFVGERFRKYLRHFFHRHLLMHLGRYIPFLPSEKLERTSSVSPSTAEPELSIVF
Put plainly: Inhibitory activity against I-Eotaxin induced [Ca2+] response in human CCR3 receptor. The experiment is classed as functional. A digest of the protocol: as §2

Experiment [5] has as its target C-C chemokine receptor type 2 (Homo sapiens, UniProt P41597). Put plainly: Inhibitory activity in human CCR2b receptor.
Experiment [6] concerns the target T3, C-C chemokine receptor type 3. Put plainly: Inhibitory activity against I-Eotaxin binding to human CCR3 receptors. In outline: (§3)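 CCR-transfected CHO cells, detached with PBS(-)/2 mM EDTA, in Krebs-Ringer phosphate buffer with 0.1% BSA and 0.1% glucose. 1×10^5 cells incubated with 50 pM 125I-chemokine plus antagonist, 1 h at 37 °C to equilibrium. Nonspecific binding measured with 100 nM unlabeled chemokine. Reaction stopped with ice-cold binding buffer.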

Experiment [7] deals with T2, C-C chemokine receptor type 1. Put plainly: Inhibitory activity against 125 I -MIP-1 alpha binding to mouse CCR1 receptors. A digest of the protocol: as §3
A short description of experiment [8]: Inhibitory activity of Fractalkine-induced increase in [Ca2+] Conc. in HEL cells at human CX3CR1 receptor. It is filed as functional, cell-based. A digest of the protocol: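 Calcium rise evoked by fractalkine in HEL cells.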
The target of experiment [9] is T4, Probable C-C chemokine receptor type 3 (Mus musculus, UniProt P51678).
T4 sequence (P51678 whole entry): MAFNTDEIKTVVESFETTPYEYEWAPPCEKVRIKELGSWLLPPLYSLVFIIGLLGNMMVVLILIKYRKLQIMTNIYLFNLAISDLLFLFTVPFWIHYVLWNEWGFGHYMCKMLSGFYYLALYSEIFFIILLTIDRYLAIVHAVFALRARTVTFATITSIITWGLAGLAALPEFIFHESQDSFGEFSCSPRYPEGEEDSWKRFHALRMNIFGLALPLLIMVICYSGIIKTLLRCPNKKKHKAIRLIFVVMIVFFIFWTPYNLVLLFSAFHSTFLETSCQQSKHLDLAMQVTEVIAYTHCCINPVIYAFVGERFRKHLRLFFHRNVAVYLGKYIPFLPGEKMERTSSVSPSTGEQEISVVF
Put plainly: Inhibitory activity against I-Eotaxin induced [Ca2+] response in mouse CCR3 receptor. The experiment is classed as functional. In outline: (§4)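 U937 cells transfected with the CCR receptor were loaded with 1 µM Fura-2 AM for 30 min at 37 °C and washed twice. They were resuspended at 1 × 10^6 cells/mL in Krebs-Henseleit-HEPES with 0.1% BSA. The stirred cuvette suspension was read at 37 °C for chemokine-induced fluorescence change, with excitation at 340 and 380 nm and emission at 510 nm.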

In experiment [10] the target is T4, Probable C-C chemokine receptor type 3. As to the kind of experiment: Inhibitory activity against I-Eotaxin alpha binding to mouse CCR3 receptors. A digest of the protocol:
as §1

Experiment [11] has as its target T5, C-C chemokine receptor type 4 (Homo sapiens, UniProt P51679).
T5 sequence (P51679 whole entry): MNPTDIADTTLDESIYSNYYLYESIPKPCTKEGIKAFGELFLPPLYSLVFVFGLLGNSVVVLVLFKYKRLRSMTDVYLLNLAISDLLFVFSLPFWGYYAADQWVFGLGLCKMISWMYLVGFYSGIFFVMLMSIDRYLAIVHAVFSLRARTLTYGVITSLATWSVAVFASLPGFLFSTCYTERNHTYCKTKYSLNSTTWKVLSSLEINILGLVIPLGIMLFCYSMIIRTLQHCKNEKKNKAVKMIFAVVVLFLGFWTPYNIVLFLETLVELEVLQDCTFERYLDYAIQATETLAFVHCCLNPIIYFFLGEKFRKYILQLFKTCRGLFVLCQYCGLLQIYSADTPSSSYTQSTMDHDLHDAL
Put plainly: Inhibitory activity against […] induced increase in intracellular [Ca2+] in KU812 cells expressing human CCR4 receptor. It is filed as functional, cell-based. A digest of the protocol:
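Calcium rise evoked by TARC in KU812 cells.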

Experiment [12] has as its target C-C chemokine receptor type 5 (Homo sapiens, UniProt P51681). As to the kind of experiment: Inhibition of RANTES binding to C-C chemokine receptor type 5. A digest of the protocol:
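CCR5 binding was done on membranes, following the kit manufacturer's instructions.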

Experiment [13] is described as follows: Inhibitory activity of I-interleukin-8-binding to human neutrophil at human CXCR1,2 receptor. A digest of the protocol: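 125I-interleukin-8 binding to human neutrophil membranes.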
The target in experiment [14] is T1, C-C chemokine receptor type 1. As to the kind of experiment: Inhibitory activity against MIP-1 alpha- induced [Ca2+] response in U937 cells expressing human CCR1 receptor. The experiment is classed as functional, cell-based, U-937. A digest of the protocol:
as §4

Molecules are shown by their SMILES.

Sequence of C-C chemokine receptor type 2 (P41597 whole entry): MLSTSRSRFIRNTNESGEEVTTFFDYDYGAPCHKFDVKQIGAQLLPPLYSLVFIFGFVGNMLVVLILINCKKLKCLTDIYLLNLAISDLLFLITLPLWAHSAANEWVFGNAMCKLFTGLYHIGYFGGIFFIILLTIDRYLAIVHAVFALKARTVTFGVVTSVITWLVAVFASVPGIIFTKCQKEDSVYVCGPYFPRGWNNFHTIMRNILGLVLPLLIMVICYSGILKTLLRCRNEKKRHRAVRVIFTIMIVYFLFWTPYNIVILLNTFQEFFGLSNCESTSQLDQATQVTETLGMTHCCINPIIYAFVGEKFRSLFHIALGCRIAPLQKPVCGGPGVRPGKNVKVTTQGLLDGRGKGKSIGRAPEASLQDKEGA
Sequence of C-C chemokine receptor type 5 (P51681 whole entry): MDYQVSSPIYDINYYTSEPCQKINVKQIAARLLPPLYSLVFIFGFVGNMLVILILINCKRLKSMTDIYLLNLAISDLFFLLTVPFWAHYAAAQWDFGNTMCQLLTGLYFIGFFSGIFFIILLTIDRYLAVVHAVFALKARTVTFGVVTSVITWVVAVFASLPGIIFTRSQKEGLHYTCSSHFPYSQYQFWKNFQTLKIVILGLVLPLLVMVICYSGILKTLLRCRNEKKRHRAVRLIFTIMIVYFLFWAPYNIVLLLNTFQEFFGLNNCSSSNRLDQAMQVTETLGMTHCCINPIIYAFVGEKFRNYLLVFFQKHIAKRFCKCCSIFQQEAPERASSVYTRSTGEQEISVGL

Usually IC50 stands for the concentration needed to halve the response being measured. On to `C[N+]1(C/C2=C/CCCCCC2)CCC(NC(=O)C2c3ccccc3Oc3ccccc32)CC1` (configuration not stated), for which the IC50 in experiment [1] is 0.0025 µM; in experiment [2], 0.35 µM.

In the case of `CCCC[N+]1(CC2CCCCCCC2)CCC(NC(=O)C2c3ccccc3Oc3ccccc32)CC1` (configuration not stated), the figures for the IC50 in experiment [1] and in experiment [2] were 0.005 µM and 0.38 µM, respectively.

Take `O=C(NC1CCN(CC2CCCCCCCCC2)CC1)C1c2ccccc2Oc2ccccc21`: the IC50 was 0.8 µM in [1] and above 10 µM in [2].

Regarding `O=C(NC1CCN(C/C2=C/CCCCCC2)CC1)C1c2cc(Br)ccc2Oc2ccc(Br)cc21`, the IC50 in experiment [1] amounted to 0.15 µM; in experiment [2] it was 2.5 µM.

With `O=C(NC1CCN(C/C2=C/CCCCCC2)CC1)C1c2cc(Cl)ccc2Oc2ccc(Cl)cc21`, the values for the IC50 in [1] and in [2] were 0.24 µM and 1.9 µM, respectively.

Take `C[N+]1(CC2CCCCCCC2)CCC(NC(=O)C(c2ccccc2)c2ccccc2)CC1` (configuration not stated): the figures for the 50% inhibitory concentration (IC50) in experiment [1] and in [2] were 0.8 µM and above 10 µM, respectively.

As for `CC[N+]1(C/C2=C/CCCCCC2)CCC(NC(=O)C2c3cc(Cl)ccc3Oc3ccc(Cl)cc32)CC1` (stereo in doubt; 2q-1), the IC50 in [3] is 0.021 µM; in [4] it was 0.0061 µM; in experiment [5], above 1 µM; in experiment [1], 0.0009 µM; in experiment [6], 0.00058 µM; in experiment [7] it was 0.0058 µM. In addition, the IC50 in experiment [2] is 0.0058 µM; in experiment [8], above 10 µM; in experiment [9] it was 0.36 µM; in [10], 0.46 µM; in experiment [11], above 10 µM; in experiment [12], above 1 µM. The results for the IC50 in experiment [13] and in experiment [14] were above 1 µM and 0.00073 µM, respectively.

For `CCC[N+]1(CC2CCCCCCC2)CCC(NC(=O)C2c3ccccc3Oc3ccccc32)CC1` (configuration not stated), the IC50 in experiment [1] stood at 0.0036 µM; in experiment [2] it was 0.27 µM.

On to `O=C(NC1CCN(CC2CCCCCCC2)CC1)C1c2cc(Br)ccc2Oc2ccc(Br)cc21`, for which the values for the IC50 in experiment [1] and in experiment [2] were 5.1 µM and above 10 µM, respectively.

On to `O=C(NC1CCN(CC2CCCCCCC2)CC1)C(c1ccccc1)c1ccccc1`, for which the IC50 was 1.1 µM in experiment [1] and above 10 µM in experiment [2].

Source of the values: ChEMBL document CHEMBL1134409, “Design, synthesis, and discovery of a novel CCR1 antagonist” (J Med Chem, 2001).
